Measurements published in ChEMBL document CHEMBL3351402, “An efficient synthesis and biological screening of benzofuran and benzo[d]isothiazole derivatives for Mycobacterium tuberculosis DNA GyrB inhibition” (Bioorg Med Chem, 2014).
Converted amounts (≈) assume the structure as drawn.

Columns and labels:
[1] = tested on: Mycobacterium tuberculosis; assay: Antimicrobial activity against Mycobacterium tuberculosis H37Rv after 7 days by MABA assay; type: functional; conditions: 168 h
Method in brief: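 M. tuberculosis H37Rv inoculum from fresh LJ medium, resuspended in 7H9 broth (0.1% casitone, 0.5% glycerol, OADC), adjusted to McFarland No. 1 and diluted 1:20. Serial two-fold drug dilutions in 7H9-S. Drug-free and sterile controls. Incubated 7 days at 37 °C, then Alamar blue added and plates re-incubated overnight. MIC = lowest concentration preventing the blue-to-pink change.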

[2] = molecular target: DNA gyrase subunit B (Mycobacterium smegmatis, UniProt P0C559); assay: Inhibition of purified Mycobacterium smegmatis GyrB at 50 to 100 uM after 100 mins by ATPase assay; parameters: species or system Mycolicibacterium smegmatis
[3] = molecular target: DNA gyrase subunit A/DNA gyrase subunit B (Mycobacterium tuberculosis (strain ATCC 25618 / H37Rv), UniProt P9WG45+P9WG47); assay: Inhibition of Mycobacterium tuberculosis DNA gyrase using relaxed pBR322 as substrate after 30 mins by supercoiling assay
[4] = Cytotoxicity against mouse RAW264.7 cells assessed as reduction in cell viability at 100 uM after 72 hrs by MTT assay; type: cell-based; conditions: read-out: INH
Method in brief: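 RAW 264.7 mouse macrophages exposed to compound at 100 µM for 72 h. Viability measured by MTT conversion to formazan, with absorbance at 560 nm after 10 min incubation. Reported as percent inhibition.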

[5] = molecular target: DNA gyrase subunit B (Mycobacterium smegmatis) (UniProt P0C559); assay: Inhibition of purified Mycobacterium smegmatis GyrB ATPase activity at 50 to 100 uM after 100 mins by ATPase assay; conditions: Mycolicibacterium smegmatis
Method in brief: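 M. smegmatis GyrB expressed in BL21(DE3)pLysS, IPTG-induced (0.1 mM final), then Ni-NTA purified. Started with MgCl2, 100 min at room temperature. Released phosphate read at 635 nm.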

[6] = molecular target: DNA gyrase subunit A/DNA gyrase subunit B (Mycobacterium tuberculosis (strain ATCC 25618 / H37Rv)) (UniProt P9WG45+P9WG47); assay: Binding affinity to Mycobacterium tuberculosis DNA gyrase by differential scanning fluorimetry
Method in brief: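 Thermal shift assay with native GyrB protein. Reaction of 15 µL: assay buffer (50 mM Tris pH 7.4, 1 mM EDTA, 5 mM DTT), GyrB protein (1.5 mg/mL) and Sypro orange dye (1:100). Heated stepwise from 25 °C to 100 °C at 0.6 °C/min. Tm read from dye fluorescence. Shift in Tm of the ligand complex compared with the native protein Tm.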

Sequence of DNA gyrase subunit B (P0C559 whole entry): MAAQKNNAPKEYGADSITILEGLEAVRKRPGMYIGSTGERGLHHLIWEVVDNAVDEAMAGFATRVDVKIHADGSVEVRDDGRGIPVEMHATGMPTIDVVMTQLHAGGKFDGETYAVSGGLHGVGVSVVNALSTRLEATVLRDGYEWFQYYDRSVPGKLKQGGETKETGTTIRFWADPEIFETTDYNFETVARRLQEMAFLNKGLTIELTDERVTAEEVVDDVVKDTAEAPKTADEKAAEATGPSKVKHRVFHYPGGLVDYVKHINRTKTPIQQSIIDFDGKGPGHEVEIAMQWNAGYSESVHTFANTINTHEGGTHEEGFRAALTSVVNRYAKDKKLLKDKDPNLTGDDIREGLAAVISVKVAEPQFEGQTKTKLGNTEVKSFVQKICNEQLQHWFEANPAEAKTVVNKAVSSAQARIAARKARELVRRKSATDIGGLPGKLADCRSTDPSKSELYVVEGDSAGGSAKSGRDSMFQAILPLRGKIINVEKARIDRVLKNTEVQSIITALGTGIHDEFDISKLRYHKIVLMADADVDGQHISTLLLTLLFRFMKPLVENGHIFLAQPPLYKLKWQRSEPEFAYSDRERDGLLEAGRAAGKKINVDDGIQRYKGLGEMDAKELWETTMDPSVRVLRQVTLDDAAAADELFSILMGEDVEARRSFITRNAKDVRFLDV
Sequence of DNA gyrase subunit A/DNA gyrase subunit B (P9WG45 whole entry): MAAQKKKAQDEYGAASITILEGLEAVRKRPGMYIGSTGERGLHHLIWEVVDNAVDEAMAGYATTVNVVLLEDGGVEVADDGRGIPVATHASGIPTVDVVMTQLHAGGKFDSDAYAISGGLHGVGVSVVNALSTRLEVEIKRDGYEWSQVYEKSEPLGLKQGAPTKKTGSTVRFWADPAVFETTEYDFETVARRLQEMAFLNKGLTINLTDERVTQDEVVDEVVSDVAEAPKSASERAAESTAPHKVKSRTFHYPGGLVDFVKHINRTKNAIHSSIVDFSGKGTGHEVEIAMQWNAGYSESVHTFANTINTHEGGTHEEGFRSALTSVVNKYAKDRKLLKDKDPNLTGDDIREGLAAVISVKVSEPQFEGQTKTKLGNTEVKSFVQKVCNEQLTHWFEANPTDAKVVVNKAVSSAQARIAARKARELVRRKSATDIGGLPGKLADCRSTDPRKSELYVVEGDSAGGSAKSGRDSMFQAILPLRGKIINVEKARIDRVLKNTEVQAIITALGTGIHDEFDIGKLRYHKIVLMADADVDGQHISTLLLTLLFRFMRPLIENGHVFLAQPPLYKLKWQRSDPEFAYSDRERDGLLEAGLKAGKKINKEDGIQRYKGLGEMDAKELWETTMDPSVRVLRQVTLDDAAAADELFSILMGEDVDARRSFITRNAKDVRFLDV
Sequence of DNA gyrase subunit A/DNA gyrase subunit B (P9WG47 whole entry): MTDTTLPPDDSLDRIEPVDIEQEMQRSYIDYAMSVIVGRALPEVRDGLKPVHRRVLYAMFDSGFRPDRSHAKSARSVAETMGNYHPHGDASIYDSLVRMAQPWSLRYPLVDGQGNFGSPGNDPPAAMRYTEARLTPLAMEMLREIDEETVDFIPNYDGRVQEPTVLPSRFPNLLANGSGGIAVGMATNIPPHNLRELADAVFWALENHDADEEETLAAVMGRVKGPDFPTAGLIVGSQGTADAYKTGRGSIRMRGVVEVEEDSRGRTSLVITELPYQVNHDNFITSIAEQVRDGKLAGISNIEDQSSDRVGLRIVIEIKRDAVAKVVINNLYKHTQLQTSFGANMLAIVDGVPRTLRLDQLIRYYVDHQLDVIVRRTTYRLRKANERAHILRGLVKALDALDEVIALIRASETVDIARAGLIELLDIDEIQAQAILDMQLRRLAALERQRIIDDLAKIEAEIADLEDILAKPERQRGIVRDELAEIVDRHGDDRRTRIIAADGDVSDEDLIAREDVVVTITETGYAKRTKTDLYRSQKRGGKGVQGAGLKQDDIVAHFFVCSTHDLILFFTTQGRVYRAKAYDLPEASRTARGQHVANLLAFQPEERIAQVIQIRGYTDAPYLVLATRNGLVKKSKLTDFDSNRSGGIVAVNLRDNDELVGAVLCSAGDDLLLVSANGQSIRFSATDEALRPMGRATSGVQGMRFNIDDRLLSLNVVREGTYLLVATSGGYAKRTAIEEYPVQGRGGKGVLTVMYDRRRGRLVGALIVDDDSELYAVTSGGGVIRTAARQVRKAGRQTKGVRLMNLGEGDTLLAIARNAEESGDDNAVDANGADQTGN
Sequence of DNA gyrase subunit B (Mycobacterium smegmatis) (P0C559 2-675 limits assumed): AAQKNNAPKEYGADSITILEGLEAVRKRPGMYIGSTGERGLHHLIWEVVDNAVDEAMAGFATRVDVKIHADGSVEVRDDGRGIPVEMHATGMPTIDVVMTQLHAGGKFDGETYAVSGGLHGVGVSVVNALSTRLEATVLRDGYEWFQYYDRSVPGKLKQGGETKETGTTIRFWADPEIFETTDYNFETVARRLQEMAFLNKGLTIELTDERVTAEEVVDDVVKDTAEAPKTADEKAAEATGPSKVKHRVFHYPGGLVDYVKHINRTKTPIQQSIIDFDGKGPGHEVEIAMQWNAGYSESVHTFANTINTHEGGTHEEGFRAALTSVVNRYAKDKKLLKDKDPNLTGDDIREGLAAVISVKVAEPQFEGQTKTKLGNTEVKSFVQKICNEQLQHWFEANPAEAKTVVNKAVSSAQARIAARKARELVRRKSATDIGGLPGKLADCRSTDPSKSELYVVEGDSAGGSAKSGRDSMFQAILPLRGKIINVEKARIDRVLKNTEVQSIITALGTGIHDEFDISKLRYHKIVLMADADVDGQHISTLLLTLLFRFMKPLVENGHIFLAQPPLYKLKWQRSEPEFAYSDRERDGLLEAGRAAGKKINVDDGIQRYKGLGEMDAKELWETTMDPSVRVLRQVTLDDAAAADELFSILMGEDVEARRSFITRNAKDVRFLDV

Row | Compound | MIC [1] [µM] | IC50 [2] [µM] | IC50 [3] [µM] | cytotoxicity at 72 h, 100 µM [4] [%] | inhibition [5] [%] | Tm [6] [°C]
1 | CO[C@H]1/C=C/O[C@@]2(C)Oc3c(C)c(O)c4c(O)c(c(/C=N/N5CCN(C)CC5)c(O)c4c3C2=O)NC(=O)/C(C)=C\C=C\[C@H](C)[C@H](O)[C@@H](C)[C@@H](O)[C@@H](C)[C@H](OC(C)=O)[C@@H]1C [RIFAMPIN] | 0.23 (≈ 0.189 µg/mL) | – | – | – | – | –
2 | CCOC(=O)c1cc2cc(N3CCN(C(=S)NCc4ccc(Cl)cc4)CC3)ccc2o1 | 62 (≈ 28.4 µg/mL) | 29.9 | 11.3 | 41.5 | – | –
3 | CCOC(=O)c1cc2cc(N3CCN(C(=S)Nc4ccc(C(C)=O)cc4)CC3)ccc2o1 | 31.5 (≈ 14.2 µg/mL) | 27.3 | 16.9 | 21.2 | – | –
4 | CCOC(=O)c1cc2cc(N3CCN(C(=O)NCc4ccccc4)CC3)ccc2o1 | 35.5 (≈ 14.4 µg/mL) | 4.32 | 3.12 | 40.9 | > 60 | –
5 | S=C(NCc1ccccc1)N1CCN(c2nsc3ccccc23)CC1 | 14.7 (≈ 5.42 µg/mL) | 46 | > 25 | 19.1 | – | –
6 | S=C(NCc1ccc(Cl)cc1)N1CCN(c2nsc3ccccc23)CC1 | 6.82 (≈ 2.75 µg/mL) | 11.3 | 4.4 | 25.9 | – | –
7 | CCOC(=O)c1cc2cc(N3CCN(C(=S)Nc4ccc([N+](=O)[O-])cc4)CC3)ccc2o1 | 62.6 (≈ 28.4 µg/mL) | 12.9 | 10.6 | 25.8 | > 60 | –
8 | CC(=O)c1ccc(NC(=S)N2CCN(c3nsc4ccccc34)CC2)cc1 | 13.8 (≈ 5.48 µg/mL) | 11.1 | 8.4 | 40.7 | – | –
9 | O=C(Nc1ccc([N+](=O)[O-])cc1)N1CCN(c2nsc3ccccc23)CC1 | 28.5 (≈ 10.9 µg/mL) | 27.1 | 12.2 | 20.9 | – | –
10 | O=[N+]([O-])c1ccc(NC(=S)N2CCN(c3nsc4ccccc34)CC2)cc1 | 13.7 (≈ 5.48 µg/mL) | 1.81 | 0.83 | 27.6 | > 60 | –
11 | O=C(Nc1ccccc1)N1CCN(c2nsc3ccccc23)CC1 | 68.9 (≈ 23.3 µg/mL) | 19.9 | 4.59 | 27 | – | –
12 | O=C(NCc1ccccc1)N1CCN(c2nsc3ccccc23)CC1 | 1.9 (≈ 0.67 µg/mL) | 2.36 | 1.18 | 30.2 | > 60 | –
13 | CC[C@@H](CO)NCCN[C@@H](CC)CO [ETHAMBUTOL] | 0.66 (≈ 0.135 µg/mL) | – | – | – | – | –
14 | CCOC(=O)c1cc2cc(N3CCN(C(=O)Nc4ccc(OC)cc4)CC3)ccc2o1 | 4.24 (≈ 1.8 µg/mL) | 8.19 | 7.33 | 19.9 | > 60 | –
15 | NNC(=O)c1ccncc1 [ISONIAZID] | 0.66 (≈ 0.0905 µg/mL) | – | – | – | – | –
16 | CC(=O)c1ccc(NC(=O)N2CCN(c3nsc4ccccc34)CC2)cc1 | 28.7 (≈ 10.9 µg/mL) | 29.3 | 9.51 | 20.2 | – | –

Row | Compound | MIC [1] [µM] | IC50 [2] [µM] | IC50 [3] [µM] | cytotoxicity at 72 h, 100 µM [4] [%] | inhibition [5] [%] | Tm [6] [°C]
17 | CCOC(=O)c1cc2cc(N3CCN(C(=S)NCc4ccccc4)CC3)ccc2o1 | 33.9 (≈ 14.4 µg/mL) | 20.4 | 9.1 | 45.8 | – | –
18 | CCOC(=O)c1cc2cc(N3CCN(C(=O)Nc4ccccc4)CC3)ccc2o1 | 92.6 (≈ 36.4 µg/mL) | 16.9 | 7.14 | 21.3 | – | –
19 | O=C(NCc1ccc(Cl)cc1)N1CCN(c2nsc3ccccc23)CC1 | 14.1 (≈ 5.46 µg/mL) | 6.88 | 3.55 | 29.1 | > 60 | –
20 | S=C(Nc1ccccc1)N1CCN(c2nsc3ccccc23)CC1 | 15.2 (≈ 5.4 µg/mL) | 9.14 | 3.9 | 39.3 | > 60 | –
21 | COc1ccc(NC(=S)N2CCN(c3nsc4ccccc34)CC2)cc1 | 3.54 (≈ 1.36 µg/mL) | 2.86 | 1.05 | 19 | > 60 | –
22 | CCOC(=O)c1cc2cc(N3CCN(C(=O)Nc4ccc([N+](=O)[O-])cc4)CC3)ccc2o1 | 16.3 (≈ 7.15 µg/mL) | 5.07 | 2.93 | 19.6 | > 60 | –
23 | CC1COc2c(N3CCN(C)CC3)c(F)cc3c(=O)c(C(=O)O)cn1c23 (stereo not given) [OFLOXACIN] | 2.16 (≈ 0.781 µg/mL) | – | – | – | – | –
24 | CCOC(=O)c1cc2cc(N3CCN(C(=O)Nc4ccc(C(C)=O)cc4)CC3)ccc2o1 | 83.5 (≈ 36.4 µg/mL) | 7.86 | 3.55 | 21.6 | > 60 | –
25 | COc1ccc(NC(=O)N2CCN(c3nsc4ccccc34)CC2)cc1 | 14.7 (≈ 5.42 µg/mL) | 26.2 | 12.2 | 37.6 | – | –
26 | S=C(Nc1ccc(Cl)cc1)N1CCN(c2nsc3ccccc23)CC1 | 3.51 (≈ 1.37 µg/mL) | 9.32 | 4.21 | 44.2 | > 60 | –
27 | CCOC(=O)c1cc2cc(N3CCN(C(=S)Nc4ccc(Cl)cc4)CC3)ccc2o1 | 16.1 (≈ 7.13 µg/mL) | 35.2 | 13.2 | 30 | – | –
28 | CCOC(=O)c1cc2cc(N3CCN(C(=O)Nc4ccc(Cl)cc4)CC3)ccc2o1 | 16.8 (≈ 7.17 µg/mL) | 20.7 | 18.2 | 19.2 | – | –
29 | CCOC(=O)c1cc2cc(N3CCN(C(=S)Nc4ccc(OC)cc4)CC3)ccc2o1 | 16.2 (≈ 7.14 µg/mL) | 24.4 | 19.8 | 20.6 | – | –
30 | CCOC(=O)c1cc2cc(N3CCN(C(=O)NCc4ccc(Cl)cc4)CC3)ccc2o1 | 64.6 (≈ 28.6 µg/mL) | 2.97 | 1.61 | 21.6 | > 60 | –
31 | O=C(Nc1ccc(Cl)cc1)N1CCN(c2nsc3ccccc23)CC1 | 3.44 (≈ 1.28 µg/mL) | 1.77 | 0.42 | 20.3 | > 60 | 46.1
32 | CCOC(=O)c1cc2cc(N3CCN(C(=S)Nc4ccccc4)CC3)ccc2o1 | 35.3 (≈ 14.4 µg/mL) | 15.6 | 7.2 | 22.9 | – | –
